≈ marks a conversion by molar mass, not a printed value.
Experiments:
[1] = molecular target: T1, Sphingosine 1-phosphate receptor 1 (Homo sapiens, UniProt P21453); experiment: Agonist activity at human S1P1 receptor expressed in human U2OS cells co-expressing eGFP assessed as receptor internalization after 1 hr relative to 1-(4-(6-benzylbenzofuran-2-yl)-3-fluorobenzyl)azetidine-3-carboxylic acid; assay type: functional, cell-based
[2] = molecular target: T2, Sphingosine 1-phosphate receptor 3 (Homo sapiens, UniProt Q99500); experiment: Agonist activity at human S1P3 receptor expressed in CHO cells coexpressing Gq/i5 G-protein assessed as Ca2+ mobilization after 60 to 90 mins by FLIPR assay; assay type: functional, cell-based
Outline: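 Ca2+ mobilization in CHO-K1 cells transfected with hS1P3/Gq/i5. EC50 is the molar concentration giving a half-maximal response.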

[3] = molecular target: T2, Sphingosine 1-phosphate receptor 3; experiment: Agonist activity at human S1P3 receptor expressed in CHO cells coexpressing Gq/i5 G-protein assessed as Ca2+ mobilization at 25 uM after 60 to 90 mins by FLIPR assay; assay type: functional, cell-based
[4] = molecular target: T1, Sphingosine 1-phosphate receptor 1; experiment: Agonist activity at human S1P1 receptor expressed in human U2OS cells co-expressing eGFP assessed as receptor internalization after 1 hr; assay type: functional, cell-based
Outline: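 U2OS cells expressing an hS1P1-GFP fusion protein; the read-out was receptor internalization. EC50 is the molar concentration giving a half-maximal response.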

[5] = molecular target: T2, Sphingosine 1-phosphate receptor 3; experiment: Agonist activity at human S1P3 receptor expressed in CHO cells coexpressing Gq/i5 G-protein assessed as Ca2+ mobilization after 60 to 90 mins by FLIPR assay relative to 0.2 uM S1P
[6] = Intrinsic clearance in rat liver microsomes at 1 uM after 30 mins; assay type: ADME, Microsome; details: read-out: CLH
[7] = Apparent permeability of the compound across pig LLC-PK1 cells; assay type: ADME, cell-based, Sus scrofa
Outline: (§1)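 Parental porcine proximal tubule LLC-PK1 cell line. Apparent permeability was measured, and the efflux ratio was derived from it.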

[8] = Efflux ratio of permeability in pig LLC-PK1 cells; assay type: ADME, cell-based, Sus scrofa; outline: as §1
[9] = Plasma protein binding in rat; assay type: ADME, cell-free; details: read-out: PPB (converted)
Rattus norvegicus = experiment: Lymphopenic activity in Lewis rat assessed as reduction in peripheral blood lymphocyte counts at 1 mg/kg, po measured 24 hrs post dosing relative to control; assay type: functional; set-up: scale not given: the % may be the effect or the level left
Outline: (§2)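 Female Lewis rats (N = 5/group) received a single oral dose of 1 mg/kg in 20% captisol, 1% HPMC, 1% pluronic F68, pH 2.1 with MSA. Peripheral lymphocyte count is given as percent-of-control reduction versus vehicle at 24 h. Total plasma drug concentration was measured at 24 h. Statistics used ANOVA/Dunnett versus vehicle.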

Plasma = experiment: (§3) Plasma concentration in Lewis rat at 1 mg/kg, po measured 24 hrs post dosing; assay type: ADME, organism-based; set-up: dose 1 mg/kg, route oral; details: in vivo, 24 h, BLD = below limit of detection; outline: as §2
[10] = Solubility of the compound in simulated intestinal fluid at pH 6.8 after 2 to 3 days by HPLC analysis; assay type: physicochemical
[11] = as §3; assay type: ADME, organism-based; set-up: dose 1 mg/kg, route oral; details: Lewis, plasma; outline: as §2

T1 sequence (P21453 whole entry): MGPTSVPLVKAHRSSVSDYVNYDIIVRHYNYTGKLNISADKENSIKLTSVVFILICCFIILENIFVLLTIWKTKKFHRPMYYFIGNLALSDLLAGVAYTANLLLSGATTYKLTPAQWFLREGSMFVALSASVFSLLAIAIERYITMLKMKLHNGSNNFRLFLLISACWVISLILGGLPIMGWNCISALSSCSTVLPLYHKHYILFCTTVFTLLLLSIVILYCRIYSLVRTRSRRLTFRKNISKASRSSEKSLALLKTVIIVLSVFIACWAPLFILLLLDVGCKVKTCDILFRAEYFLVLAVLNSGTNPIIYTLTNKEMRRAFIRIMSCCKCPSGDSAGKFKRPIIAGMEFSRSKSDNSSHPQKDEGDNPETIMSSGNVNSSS
T2 sequence (Q99500 whole entry): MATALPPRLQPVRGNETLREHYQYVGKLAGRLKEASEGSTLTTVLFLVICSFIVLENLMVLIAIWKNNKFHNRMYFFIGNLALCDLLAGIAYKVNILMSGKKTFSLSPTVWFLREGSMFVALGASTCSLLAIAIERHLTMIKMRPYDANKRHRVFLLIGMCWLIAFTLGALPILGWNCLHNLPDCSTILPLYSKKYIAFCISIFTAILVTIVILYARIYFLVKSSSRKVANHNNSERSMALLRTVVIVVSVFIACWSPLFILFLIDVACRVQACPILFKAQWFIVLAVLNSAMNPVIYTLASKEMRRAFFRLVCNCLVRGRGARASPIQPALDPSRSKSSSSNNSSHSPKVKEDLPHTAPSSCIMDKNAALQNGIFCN

With `Cn1cc(C(=O)Nc2ccc(-c3ccccc3)c(C(F)(F)F)c2)c(=O)c2cccc(CCO)c21` as the compound, how does the Efficacy [1] read?
Its Efficacy is 106%.

And the EC50 [2]?
The EC50 was > 25 µM.

What about the Activity [3] of the same compound?
The Activity was < 10%.

And the EC50 [4]?
Its EC50 is 390 nM.

Which Efficacy [5] does the source give for `Cn1cc(C(=O)Nc2ccc(-c3ccccc3)c(C(F)(F)F)c2)c(=O)c2cccc(C(=O)O)c21` here?
Its Efficacy is 11%.

And the Efficacy [1]?
Its Efficacy is 103%.

And the EC50 [2]?
The EC50 was 1.1 µM.

And the EC50 [4]?
Its EC50 is 2000 nM.

Which Efficacy [1] does the source give for `Cn1cc(C(=O)Nc2ccc(-c3ccccc3)c(C(F)(F)F)c2)c(=O)c2ccc(CN3CC(C(=O)O)C3)cc21` here?
The Efficacy was 108%.

And the EC50 [2]?
The EC50 was > 25 µM.

What about the Activity [3] of the same compound?
Its Activity is < 10%.

And the EC50 [4]?
Its EC50 is 25 nM.

What does the source list for `Cn1cc(C(=O)Nc2ccc(-c3ccccc3)c(C(F)(F)F)c2)c(=O)c2ccc(C(=O)O)cc21`?
microsomal CLint at 1 µM [6]: < 14 µL/min/mg; Papp [7]: 3 ×10⁻⁶ cm/s; efflux ratio [8]: 6.7; Efficacy [1]: 98%; EC50 [2]: > 25 µM; fraction unbound [9]: 0.02; Activity [3]: < 10%; Activity (Rattus norvegicus): 4%; Cp (Plasma): BLD; solubility [10]: 48 µg/mL (≈ 103 µM); EC50 [4]: 21 nM

What does the source list for `Cn1cc(C(=O)Nc2ccc(-c3ccccc3)c(C(F)(F)F)c2)c(=O)c2ccc(CCO)cc21`?
microsomal CLint at 1 µM [6]: < 14 µL/min/mg; Papp [7]: 2.2 ×10⁻⁶ cm/s; efflux ratio [8]: 1; Efficacy [1]: 118%; EC50 [2]: > 25 µM; fraction unbound [9]: 0.073; Activity [3]: < 10%; Activity (Rattus norvegicus): -48%; concentration at 24 h [11]: 27 ng/mL; solubility [10]: 6 µg/mL (≈ 12.9 µM); EC50 [4]: 8 nM

With `Cn1cc(C(=O)Nc2ccc(-c3ccccc3)c(C(F)(F)F)c2)c(=O)c2ccc(CCC(=O)O)cc21` as the compound, how does the Efficacy [5] read?
Its Efficacy is 82%.

And the microsomal CLint at 1 µM [6]?
The microsomal CLint at 1 µM was < 14 µL/min/mg.

And the Papp [7]?
The Papp was 1.6 ×10⁻⁶ cm/s.

And the efflux ratio [8]?
The efflux ratio was 1.

What about the Efficacy [1] of the same compound?
The Efficacy was 85%.

And the EC50 [2]?
Its EC50 is 0.94 µM.

What about the fraction unbound [9] of the same compound?
Its fraction unbound is 0.022.

What about the Activity (Rattus norvegicus) of the same compound?
Its Activity is -25%.

And the concentration at 24 h [11]?
Its concentration at 24 h is 4 ng/mL.

What about the solubility [10] of the same compound?
The solubility was 200 µg/mL (≈ 404 µM).

What about the EC50 [4] of the same compound?
The EC50 was 4 nM.

What does the source list for `Cn1cc(C(=O)Nc2ccc(-c3ccccc3)c(C(F)(F)F)c2)c(=O)c2cccc(CO)c21`?
Efficacy [1]: 104%; EC50 [2]: > 25 µM; Activity [3]: < 10%; EC50 [4]: 39 nM

For `Cn1cc(C(=O)Nc2ccc(-c3ccccc3)c(C(F)(F)F)c2)c(=O)c2cnccc21`, which microsomal CLint at 1 µM [6] is on record?
Its microsomal CLint at 1 µM is < 14 µL/min/mg.

What about the EC50 [2] of the same compound?
Its EC50 is > 25 µM.

And the fraction unbound [9]?
Its fraction unbound is 0.083.

What about the Activity [3] of the same compound?
Its Activity is < 10%.

What about the Activity (Rattus norvegicus) of the same compound?
Its Activity is -64%.

And the solubility [10]?
Its solubility is 5 µg/mL (≈ 11.8 µM).

Which Efficacy [1] does the source give for `Cn1cc(C(=O)Nc2ccc(-c3ccccc3)c(C(F)(F)F)c2)c(=O)c2ccccc21` here?
Its Efficacy is 105%.

From ChEMBL document CHEMBL2034924, “Optimization of a Potent, Orally Active S1P1 Agonist Containing a Quinolinone Core” (ACS Med Chem Lett, 2012)
